Results taken from ChEMBL document CHEMBL4000187, “Design and synthesis of emodin derivatives as novel inhibitors of ATP-citrate lyase” (Eur J Med Chem, 2017).
The source made the active and inactive calls. The calls are words filed in the database; no cut-off is given here.

Columns and labels:
[1] = target: T1, ATP-citrate synthase (Homo sapiens) (UniProt P53396); test: Inhibition of ATP citrate lyase (unknown origin) at 10 uM using sodium citrate as substrate after 60 mins by ADP-Glo luminescence assay relative to control
T1 sequence (whole entry): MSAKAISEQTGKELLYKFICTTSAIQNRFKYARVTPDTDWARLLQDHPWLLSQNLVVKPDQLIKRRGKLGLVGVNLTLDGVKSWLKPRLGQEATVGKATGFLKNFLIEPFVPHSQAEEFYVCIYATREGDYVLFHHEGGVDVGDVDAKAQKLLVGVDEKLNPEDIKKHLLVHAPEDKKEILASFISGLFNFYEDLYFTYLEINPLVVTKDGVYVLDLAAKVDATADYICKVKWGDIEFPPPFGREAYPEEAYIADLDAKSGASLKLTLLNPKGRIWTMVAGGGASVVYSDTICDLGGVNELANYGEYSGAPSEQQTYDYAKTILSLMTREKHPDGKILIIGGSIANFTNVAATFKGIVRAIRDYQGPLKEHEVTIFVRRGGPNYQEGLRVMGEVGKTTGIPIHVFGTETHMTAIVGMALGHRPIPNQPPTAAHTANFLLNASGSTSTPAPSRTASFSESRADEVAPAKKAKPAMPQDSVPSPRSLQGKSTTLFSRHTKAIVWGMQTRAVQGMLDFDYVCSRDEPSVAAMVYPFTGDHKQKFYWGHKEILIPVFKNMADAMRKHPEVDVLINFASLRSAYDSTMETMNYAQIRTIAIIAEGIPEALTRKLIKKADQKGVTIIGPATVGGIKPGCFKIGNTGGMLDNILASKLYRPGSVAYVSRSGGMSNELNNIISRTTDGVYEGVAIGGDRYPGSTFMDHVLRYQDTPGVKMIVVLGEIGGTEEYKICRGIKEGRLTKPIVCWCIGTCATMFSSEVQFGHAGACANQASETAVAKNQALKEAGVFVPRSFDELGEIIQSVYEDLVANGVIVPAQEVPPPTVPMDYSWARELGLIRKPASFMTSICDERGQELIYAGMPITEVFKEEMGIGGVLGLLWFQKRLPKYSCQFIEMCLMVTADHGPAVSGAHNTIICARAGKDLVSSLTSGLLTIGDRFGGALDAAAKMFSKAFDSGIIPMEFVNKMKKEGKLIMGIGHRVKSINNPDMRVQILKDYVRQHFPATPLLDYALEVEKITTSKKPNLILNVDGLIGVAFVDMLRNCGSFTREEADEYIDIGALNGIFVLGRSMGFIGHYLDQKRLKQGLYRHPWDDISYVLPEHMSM
Outline: (§1)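 ADP-Glo reagent then added for 45 min at room temperature, and ADP formed was read by luminescence. Dose-response run in duplicate over 0.03–30 µM in 3.3-fold serial dilutions.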

ATP-citrate synthase = target: T2, ATP-citrate synthase (Homo sapiens, UniProt P53396); test: Inhibition of ATP citrate lyase (unknown origin) using sodium citrate as substrate after 60 mins by ADP-Glo luminescence assay; outline: as §1
T2 sequence (P53396 whole entry): T1 sequence (whole entry)

HMLE [2] = test: Inhibition of cancer stemness in snail expressing HMLE cells under 3D culture condition assessed as induction of apoptosis in spheroid at 25 uM by Hoechst 33342/Sytox green staining-based confocal microscopic method; type: functional, cell-based; conditions: Homo sapiens
Outline: (§2)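 Cells seeded at 2000 per well onto 1.5% agarose-coated wells and grown 2 days at 37 °C, 5% CO₂ to form spheroids before treatment. Staining used Hoechst 33342 for all nuclei plus Sytox Green for dead cells, each at 1:10,000 final. Confocal imaging measured spheroid inner area and Sytox Green integrated density (IntDen), with IntDen/Area as the index.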

HMLE [3] = test: Inhibition of cancer stemness in snail expressing HMLE cells under 3D culture condition assessed as reduction in spheroid size at 25 uM by Hoechst 33342/Sytox green staining-based confocal microscopic method; type: functional, cell-based; conditions: Homo sapiens; outline: as §2
A549 [4] = test: Inhibition of cancer stemness in human A549 cells under 3D culture condition assessed as reduction in spheroid size at 25 uM by Hoechst 33342/Sytox green staining-based confocal microscopic method; type: functional, cell-based; outline: as §2
A549 [5] = test: Inhibition of cancer stemness in human A549 cells under 3D culture condition assessed as induction of apoptosis in spheroid at 25 uM by Hoechst 33342/Sytox green staining-based confocal microscopic method; type: functional, cell-based; outline: as §2
A549 [6] = test: Antiproliferative activity against human A549 cells at 5 uM after 24 hrs by WST1 assay relative to control; type: functional; conditions: A549, 24 h
Outline: (§3)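 A549 cells seeded at 5 × 10⁴/well in Ham's F-12 with 10% FBS, with or without compound, cultured 24 h at 37 °C in 5% CO₂. Single-concentration screen at 5 µM; dose-escalation at 1, 5, 10 µM. WST-1 reagent added, 1 h incubation, absorbance at 450 nm. ACL shRNA/siRNA knockdown served as positive control.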

[7] = target: T1, ATP-citrate synthase (Homo sapiens); test: Inhibition of ATP citrate lyase (unknown origin) at 3.3 uM using sodium citrate as substrate after 60 mins by ADP-Glo luminescence assay relative to control; outline: as §1
A549 [8] = test: Antiproliferative activity against human A549 cells after 24 hrs by WST1 assay; type: functional, cell-based; outline: as §3
A549 [9] = test: Inhibition of cancer stemness in human A549 cells under 3D culture condition assessed as induction of apoptosis in spheroid by Hoechst 33342/Sytox green staining-based confocal microscopic method; type: functional, cell-based; outline: as §2
A549 [10] = test: Inhibition of cancer stemness in human A549 cells under 3D culture condition assessed as reduction in spheroid size by Hoechst 33342/Sytox green staining-based confocal microscopic method; type: functional, cell-based; outline: as §2
HMLE [11] = test: Inhibition of cancer stemness in snail expressing HMLE cells under 3D culture condition assessed as reduction in spheroid size by Hoechst 33342/Sytox green staining-based confocal microscopic method; type: functional, cell-based; conditions: Homo sapiens; outline: as §2
A549 [12] = test: Antiproliferative activity against human A549 cells at 10 uM after 24 hrs by WST1 assay relative to control; type: functional; conditions: A549, 24 h; outline: as §3
HMLE [13] = test: Inhibition of cancer stemness in snail expressing HMLE cells under 3D culture condition assessed as induction of apoptosis in spheroid by Hoechst 33342/Sytox green staining-based confocal microscopic method; type: functional, cell-based; conditions: Homo sapiens; outline: as §2

Structure (SMILES) | inhibition [1] | IC50 (ATP-citrate synthase) | also measured
Cc1cc(O)c2c(c1)C(=O)c1cc(O)c(CN(C)c3ccccc3)c(O)c1C2=O | 6% |  | 
Cc1cc(O)c2c(c1)C(=O)c1cc3c(c(O)c1C2=O)CN(c1ccccc1)CO3 |  | 25.8 µM | 
Cc1cc(O)c2c(c1)C(=O)c1cc(O)c(CN3CCOCC3)c(O)c1C2=O | 10% |  | 
Cc1cc(O)c2c(c1)C(=O)c1cc3c(c(O)c1C2=O)CN(c1ccc2ocnc2c1)CO3 |  | 29.7 µM | 
COc1ccc(-c2ccccc2)cc1NS(=O)(=O)c1cc(Cl)cc(Cl)c1O |  |  | inhibition (HMLE [2]): Active; inhibition (HMLE [3]): Active; inhibition (A549 [4]): Active; inhibition (A549 [5]): Active
COc1cc(OC)cc(-c2c(O)cc3c(c2O)C(=O)c2c(O)cc(C)cc2C3=O)c1 | 0% |  | 
COc1cc2c(c(OC)c1Cl)C(=O)c1c(OC)cc(C)cc1C2=O | 0% |  | 
Cc1cc(O)c2c(c1)C(=O)c1cc(O)c(-c3cccnc3)c(O)c1C2=O |  | 21.1 µM | 
Cc1cc(O)c2c(c1)C(=O)c1cc(O)c(Cl)c(O)c1C2=O |  | 12.6 µM | inhibition at 5 µM (A549 [6]): 40 to 80%
COc1ccc(-c2c(O)cc3c(c2O)C(=O)c2c(O)cc(C)cc2C3=O)cc1 |  | 18.8 µM | 
Cc1cc(O)c2c(c1)C(=O)c1c(Br)c(O)c(Br)c(O)c1C2=O | > 99% | 2.9 µM | inhibition [7]: > 99%; inhibition (A549 [8]): Dose-dependent effect; inhibition (A549 [9]): Dose-dependent effect; inhibition (A549 [10]): Dose-dependent effect; inhibition at 5 µM (A549 [6]): 40 to 80%; inhibition (HMLE [11]): Dose-dependent effect; inhibition at 10 µM (A549 [12]): 100%; inhibition (HMLE [13]): Dose-dependent effect
Cc1cc(O)c2c(c1)C(=O)c1cc(O)c(I)c(O)c1C2=O |  | 7.5 µM | 
Cc1cc(O)c2c(c1)C(=O)c1c(Cl)c(O)cc(O)c1C2=O |  | 9.6 µM | inhibition at 5 µM (A549 [6]): 40 to 80%
Cc1cc(O)c2c(c1)C(=O)c1cc(O)c(-c3ccncc3)c(O)c1C2=O | 0% |  | 
Cc1cc(O)c2c(c1)C(=O)c1c(c(O)c(-c3cccnc3)c(O)c1-c1cccnc1)C2=O |  | 23.5 µM | 
COc1cccc(-c2c(O)cc3c(c2O)C(=O)c2c(O)cc(C)cc2C3=O)c1 |  | 21.2 µM | 
Cc1cc(O)c2c(c1)C(=O)c1cc(O)cc(O)c1C2=O | 0% |  | 
Cc1cc(O)c2c(c1)C(=O)c1cc(O)c(-c3cnn(C)c3)c(O)c1C2=O |  | 13.3 µM | inhibition (A549 [8]): Dose-dependent effect; inhibition at 5 µM (A549 [6]): 40 to 80%
Cc1ccc(-c2c(O)cc3c(c2O)C(=O)c2c(O)cc(C)cc2C3=O)cc1 | 0% |  | 
Cc1cccc(-c2c(O)cc3c(c2O)C(=O)c2c(O)cc(C)cc2C3=O)c1 |  | 30 µM | 
Cc1cc(O)c2c(c1)C(=O)c1cc(O)c(CN3CCCCC3)c(O)c1C2=O | 6% |  | 
Cc1cc(O)c2c(c1)C(=O)c1cc(O)c(-c3ccccc3)c(O)c1C2=O | 8% |  | 
Cc1cc(O)c2c(c1)Cc1cc(O)cc(O)c1C2=O | 0% |  | 
Cc1cc(O)c2c(c1)Cc1c(Cl)c(O)cc(O)c1C2=O |  | 3.8 µM | inhibition at 5 µM (A549 [6]): 40 to 80%
